M4 ag – human M4 muscarinic receptor agonists, primary screen, CHO-K1 cells, Fluo-8 calcium fluorescence; CHO-K1 hM4/Gqi5; vehicle 0%, full acetylcholine response 100%; Muscarinic acetylcholine receptor M4 (Homo sapiens), P08173; activation, % at 3 µM; actives 0.14% (n = 360,000);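 active means activation above the run mean over all test wells plus 3 SD, cut at about 32% in these data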;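 further: peak over basal fluorescence ratio per well then scaled between controls; 0% = DMSO wells and 100% = acetylcholine at EC100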
Target sequence (P08173 whole entry, looked up): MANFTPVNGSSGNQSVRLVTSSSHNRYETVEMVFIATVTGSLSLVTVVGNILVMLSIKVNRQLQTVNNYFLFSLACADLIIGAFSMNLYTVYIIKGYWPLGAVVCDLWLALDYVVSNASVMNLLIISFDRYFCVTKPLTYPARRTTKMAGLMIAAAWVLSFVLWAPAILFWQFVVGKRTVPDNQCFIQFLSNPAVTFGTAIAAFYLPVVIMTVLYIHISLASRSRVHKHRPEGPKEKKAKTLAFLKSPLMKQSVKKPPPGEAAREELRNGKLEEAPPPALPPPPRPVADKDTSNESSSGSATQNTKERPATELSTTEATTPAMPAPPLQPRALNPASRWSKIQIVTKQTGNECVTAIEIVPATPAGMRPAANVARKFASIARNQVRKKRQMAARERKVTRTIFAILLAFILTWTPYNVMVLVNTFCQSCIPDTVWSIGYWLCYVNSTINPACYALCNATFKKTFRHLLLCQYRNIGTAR
M5 ag – human M5 muscarinic receptor agonists, primary screen, CHO-K1 cells, Fluo-8 calcium fluorescence | AID 624037, 2012 | CHO-K1 hM5 cells; 0% DMSO wells, 100% maximal acetylcholine response | activation, % at 3 µM | actives 0.19% (n = 360,000);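 active means activation above the run's mean over test compounds plus 3 SD, cut at about 23% in these data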;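 further: signal is peak over basal fluorescence ratio across the kinetic read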
M5 PAM – human M5 muscarinic receptor positive allosteric modulators, primary screen, CHO-K1 cells, Fluo-8 calcium fluorescence; Muscarinic acetylcholine receptor M5 (Homo sapiens), P08912; CHO-K1 hM5, ACh EC20 PAM; 0% = ACh EC20, 100% = ACh EC100; activation, % at 3 µM; actives 0.3% (n = 360,000);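 active means activation above the run cutoff, the mean activation of all test compounds plus 3 SD, cut at about 18% in these data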
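Test system: CHO-K1 hM5 cells / Doses: single-point, 3 µM nominal / Times: Post-acetylcholine fluorescence recording 140 s / Technique: Fluo-8 calcium fluorescence / Measure: Max/basal fluorescence ratio as % of EC20–EC100 ACh window / Benchmarks: low control EC20 acetylcholine (0%), high control EC100 acetylcholine (100%) / Replicates: one well per compound, no replicates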
M4 antag – human M4 muscarinic receptor antagonists, primary screen, CHO cells, Fluo-8 calcium fluorescence; Muscarinic acetylcholine receptor M4 (Homo sapiens), P08173; CHO-hM4 cells, ACh EC80; inhibition, % at 3 µM; actives 0.73% (n = 360,000); AID 624125, 2012;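 active means inhibition above its plate's cutoff, the mean inhibition of sample wells plus 3 SD, cut at about 27% in these data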;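 further: 0% = acetylcholine EC80 with DMSO and 100% = DMSO without agonist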
M4 PAM – human M4 muscarinic receptor positive allosteric modulators, primary screen, CHO-K1 cells, Fluo-8 calcium fluorescence | actives 0.4% (n = 360,000) | AID 624126, 2012 | CHO-K1 hM4/Gqi5, ACh EC20; 0% = ACh EC20, 100% = maximal ACh | Muscarinic acetylcholine receptor M4 (Homo sapiens), P08173 | activation, % at 3 µM;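 active means activation above its plate's cutoff, the mean activation of sample wells plus 3 SD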
CHRM5 antagonist – human M5 muscarinic receptor antagonists, primary screen, CHO cells, Fluo-8 calcium fluorescence. actives 0.59% (n = 360,000). inhibition, % at 3 µM. Muscarinic acetylcholine receptor M5 (Homo sapiens), P08912. CHO-hM5 cells, ACh EC80;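 active means inhibition above a per-plate cutoff, the mean of that plate's test compounds plus 3 SD, cut at about 27% in these data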;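 further: 0% = acetylcholine EC80 with DMSO and 100% = DMSO without agonist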
* hit, by the source's call. In the library only some 1.8% were active in any assay of this set; here they are far more common.

SMILES	M4 ag	M5 ag	M5 PAM	M4 antag	M4 PAM	CHRM5 antagonist
CCc1ccc(N=Nc2ccc(O)c3[nH]cnc23)cc1	47.6*	29.7*	-27.0	28.2*	-12.9	46.4*
Cc1c(NC(=O)Nc2ccc(Cl)c(Cl)c2)c(=O)n(-c2ccccc2)n1C	11.6	0.4	-15.2	10.1	0.3	30.4*
Cc1cc(=O)[nH]c(SCc2ccc(Cl)cc2Cl)n1	2.1	-0.6	-6.9	-18.1	5.1	5.2
Cn1cnc([N+](=O)[O-])c1S(=O)(=O)Oc1cccc2ccccc12	4.0	-1.1	-1.9	15.8	0.4	13.1
CN(C)c1ccc(CC(=O)N2CCCC(c3cc(C(=O)Nc4ccc(F)c(Cl)c4)no3)C2)cc1 (configuration not stated)	15.5	3.3	-11.9	27.7*	-13.1	16.5
O=C(N/N=C/c1cccc2cccnc12)c1ccccc1O	7.1	5.2	-8.8	35.1*	-26.2	25.5
COc1ccc(-n2cc(CNCc3cccnc3)c(-c3cccc(F)c3)n2)cc1	4.7	-0.4	0.8	-6.2	4.0	7.0
CC[C@H](C)C1OC(=O)[C@@H](C)[C@@H](CC)NC(=O)[C@H](C)N(C)C(=O)C(C)(C)C(=O)C(C)NC(=O)[C@H](Cc2ccc(OC)cc2)N(C)C(=O)[C@H](C(C)C)N(C)C(=O)CNC(=O)[C@H](CC(C)C)N(C)C(=O)CNC1=O (some centres not stated)	-0.1	2.8	13.0	-17.4	22.7*	-7.4
CCC(CO)NCC(O)COCc1ccc2c(c1)OCO2 (configuration not stated)	0.8	-4.1	0.4	-13.4	20.1*	-0.8
Cc1nc2sccn2c(=O)c1S(=O)(=O)N1CCN(c2ccccc2)CC1	0.2	-1.2	-7.7	61.4*	-17.0	8.1
COc1ccccc1NC(=O)Cc1nnc(SCC(=O)NC2CCCC2)n1C	1.6	-2.1	-6.8	14.9	-2.4	22.9
NC(=O)c1ccc2c(=O)n3c(-c4cccs4)csc3nc2c1	2.1	-4.7	-1.3	-3.5	4.7	5.9
CCN=C(NCC)SC1CC(=O)N(c2ccc(OC)cc2)C1=O (configuration not stated)	30.0	7.4	-22.0	19.3	-9.5	16.7
Cc1ccc(S(=O)(=O)NCCNS(=O)(=O)c2ccc(C)cc2)cc1	4.9	-1.5	-6.5	4.0	-0.7	4.1
Cc1ccccc1N(Cc1cc(=O)[nH]c2ccccc12)C(=O)C(C)C	2.3	-1.6	-1.2	-15.1	-5.7	-4.7
CN(C)c1ccnc(Nc2ccc(O)cc2)c1C#N	1.1	-3.1	-2.2	-18.5	5.5	-3.5
Cc1cc(/C=N/n2cnnc2)c(C)n1-c1ccc(OCc2ccccc2F)cc1	7.6	-0.5	-21.0	30.7*	-15.0	29.3*
CSC[C@H]1CN(c2ccccc2)C(=O)[C@@H]1CC(=O)Nc1ccccc1	5.7	-1.1	2.0	-26.0	4.1	-6.0
Cn1cnc(S(=O)(=O)Nc2ccc(C(F)(F)F)cc2)c1	1.5	-2.0	-4.2	-10.9	3.6	1.6
CC(=O)OC1c2ccccc2C(=O)N1Cc1ccccc1Cl (configuration not stated)	0.3	-1.6	-10.2	34.2*	-11.2	5.9
Cn1cc(CN2CCC(C(=O)NC(c3ccc(-c4ccccc4)cc3)c3cnccn3)CC2)c2ccccc21 (configuration not stated)	29.2	0.9	-3.2	28.1*	-10.0	10.8
Cc1cc(C(=O)Nc2c[nH]c(=O)[nH]c2=O)ccc1[N+](=O)[O-]	1.1	1.1	4.1	2.0	6.7	-0.1
CC(=O)N1CCN(c2nc3ccc(Br)cc3s2)CC1	5.1	1.2	5.6	-2.5	-0.3	-9.7
Cc1ccc(Nc2ncnc(N)n2)cc1	0.3	-1.1	-3.7	-7.4	-4.2	12.2
COc1ccc(/C=C/CN2CCCC(CCC(=O)NCc3ccc(F)c(F)c3)C2)cc1 (configuration not stated)	1.7	-9.8	-11.9	71.2*	-22.1	7.2
SMILES	M4 ag	M5 ag	M5 PAM	M4 antag	M4 PAM	CHRM5 antagonist
CCOc1ccc(-c2c(C(=O)N/N=C(\C)c3cccnc3)nnn2-c2nonc2N)cc1	2.9	7.0	19.5*	7.7	11.0	-4.3
Cc1cc(Cl)c(S(=O)(=O)N2CC(C)OC(C)C2)cc1OCC(N)=O (configuration not stated)	0.9	0.1	-4.7	9.8	-3.4	10.3
CN1C(=O)CSC1=Nc1ccc(F)cc1	0.6	-1.8	5.3	-20.1	14.3*	5.7
COC(=O)N/N=C(\C)c1ccc(-n2ccnc2)cc1	1.0	-1.5	-2.9	-4.1	-0.5	-11.1
CC[N+](C)(C)CCN(Cc1ccc(Cl)cc1)c1ccccn1	0.8	-5.1	-23.4	19.1	-15.4	46.6*
COc1ccc(C(=O)Oc2cc3c4c(c2)C(C)=CC(C)(C)N4C(=O)C3=O)cc1OC	1.6	11.9	-6.5	4.9	3.6	7.1
Cc1ccccc1NC(=S)NC(=O)/C=C/c1ccco1	0.6	4.9	22.0*	-12.0	-1.0	-17.2
CCCCOc1ccc(Cc2c(O)nc(SC)[nH]c2=O)cc1	4.7	6.6	51.3*	17.7	17.8*	29.7*
CC(NC(=O)/C(=C\c1ccco1)NC(=O)c1ccccc1Br)C(=O)O (configuration not stated)	0.5	0.4	-4.0	3.7	-1.5	13.2
O=C(Nc1ccccc1-c1nc2ccccc2[nH]1)c1ccc(N2C(=O)CCC2=O)cc1	5.8	2.0	-14.2	5.0	-4.3	27.2*
CN(CC(=O)Nc1ccc(C#N)cc1)Cc1ccc(Cl)c(Cl)c1	5.9	-8.7	-21.6	43.0*	-17.4	-0.4
Cc1c(C(C)CCCO)oc(=O)c2c1Oc1c(C)c(C(C)C[C@H](C)O)oc(=O)c1C2 (some centres not stated)	3.7	3.6	11.8	-13.4	19.0	-0.9
CCCCn1c(=O)c2c(nc3n2CCCN3Cc2ccccc2)n(C)c1=O	2.1	-0.9	-0.6	-11.9	9.3	1.9

Assay outcomes: PubChem BioAssay, The Scripps Research Institute Molecular Screening Center
